{
  "source": "ChEMBL document CHEMBL4145462",
  "about": "“Nitrogen-containing ecdysteroid derivatives vs. multi-drug resistance in cancer: Preparation and antitumor activity of oximes, oxime ethers and a lactam” (Eur J Med Chem, 2018)",
  "key": {"HeLa": {"tested_on": "HeLa", "experiment": "Antiproliferative activity against human HeLa cells after 72 hrs by MTT assay", "assay_type": "functional, cell-based", "outline": "(§1)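 Cells grown in MEM with 10% FCS, 1% non-essential amino acids and 1% penicillin-streptomycin. Seeded at 5000 cells/well, exposed to 0.1–30.0 µM compound for 72 h. MTT (5 mg/ml solution) was then added for 4 h, formazan dissolved in DMSO, and absorbance read at 545 nm. Cisplatin served as positive control. IC50 came from sigmoidal dose–response fits (log inhibitor vs normalized response, variable slope).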"}, "SiHa": {"tested_on": "SiHa", "experiment": "Antiproliferative activity against human SiHa cells after 72 hrs by MTT assay", "assay_type": "functional, cell-based", "outline": "as §1"}, "MDA-MB-231": {"tested_on": "MDA-MB-231", "experiment": "Antiproliferative activity against human MDA-MB-231 cells after 72 hrs by MTT assay", "assay_type": "functional, cell-based", "conditions": "MDA-MB-231, 72 h", "outline": "as §1"}, "MCF7": {"tested_on": "MCF7", "experiment": "Antiproliferative activity against human MCF7 cells after 72 hrs by MTT assay", "assay_type": "functional, cell-based", "conditions": "MCF7, 72 h", "outline": "as §1"}, "[1]": {"experiment": "Cytotoxicity against mouse L5178 cells after 48 hrs by MTT assay", "assay_type": "functional, cell-based", "conditions": "L5178, 48 h", "outline": "(§2)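 Parental mouse lymphoma L5178 and the MDR line made by pHa MDR1/A retrovirus transfection, selected with 60 µg/L colchicine. Grown in McCoy's 5A with horse serum at 37°C, 5% CO2. 5 x 10^4 cells/well, serial compound dilutions, 48 h. MTT added to 0.5 mg/mL final for 4 h, then 10% SDS in 0.01 M HCl overnight, OD read at 540 and 630 nm. IC50 taken as median cytotoxic activity (Dm) from control lanes of checkerboard plates, n=2.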"}, "[2]": {"experiment": "Cytotoxicity against mouse L5178 cells expressing human ABCB1 after 48 hrs by MTT assay", "assay_type": "functional, cell-based", "conditions": "L5178, 48 h", "outline": "as §2"}, "ABCB1 (P-glycoprotein) [3]": {"target": "T1, ABCB1 (P-glycoprotein) (Homo sapiens, UniProt P08183)", "T1 sequence (P08183 whole entry)": "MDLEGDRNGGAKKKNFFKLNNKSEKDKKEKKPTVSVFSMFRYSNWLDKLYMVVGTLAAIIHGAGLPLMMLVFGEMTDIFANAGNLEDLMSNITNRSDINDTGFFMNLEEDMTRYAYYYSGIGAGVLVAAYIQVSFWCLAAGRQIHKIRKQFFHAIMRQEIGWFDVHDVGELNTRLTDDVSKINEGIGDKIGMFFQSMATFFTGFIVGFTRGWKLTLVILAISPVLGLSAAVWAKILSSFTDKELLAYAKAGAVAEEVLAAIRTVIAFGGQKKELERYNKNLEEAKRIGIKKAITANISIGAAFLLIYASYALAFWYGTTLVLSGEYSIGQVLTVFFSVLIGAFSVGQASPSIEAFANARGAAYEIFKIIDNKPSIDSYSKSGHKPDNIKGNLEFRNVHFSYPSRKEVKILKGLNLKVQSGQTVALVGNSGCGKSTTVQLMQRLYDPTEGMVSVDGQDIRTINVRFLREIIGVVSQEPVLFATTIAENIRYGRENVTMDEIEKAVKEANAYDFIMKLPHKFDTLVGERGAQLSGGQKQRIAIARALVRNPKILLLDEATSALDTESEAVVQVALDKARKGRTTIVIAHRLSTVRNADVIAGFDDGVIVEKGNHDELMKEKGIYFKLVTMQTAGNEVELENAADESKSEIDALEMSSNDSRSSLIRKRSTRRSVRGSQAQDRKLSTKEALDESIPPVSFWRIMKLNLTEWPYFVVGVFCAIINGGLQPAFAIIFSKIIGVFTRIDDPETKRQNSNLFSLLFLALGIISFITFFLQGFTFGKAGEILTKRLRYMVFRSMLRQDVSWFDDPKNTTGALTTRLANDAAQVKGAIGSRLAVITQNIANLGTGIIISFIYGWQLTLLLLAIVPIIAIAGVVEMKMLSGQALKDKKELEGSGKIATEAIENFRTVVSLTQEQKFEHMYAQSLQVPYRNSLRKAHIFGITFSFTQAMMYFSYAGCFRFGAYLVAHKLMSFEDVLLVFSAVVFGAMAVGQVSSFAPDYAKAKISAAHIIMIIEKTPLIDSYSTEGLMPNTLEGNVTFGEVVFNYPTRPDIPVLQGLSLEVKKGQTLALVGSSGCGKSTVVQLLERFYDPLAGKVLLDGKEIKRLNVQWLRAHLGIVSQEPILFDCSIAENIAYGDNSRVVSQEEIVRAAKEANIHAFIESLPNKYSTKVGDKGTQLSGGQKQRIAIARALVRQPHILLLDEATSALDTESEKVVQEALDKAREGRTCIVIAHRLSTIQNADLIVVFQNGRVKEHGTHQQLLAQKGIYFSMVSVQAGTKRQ", "experiment": "Inhibition of human ABCB1 expressed in mouse L5178 cells assessed as increase in rhodamine-123 accumulation at 2 uM after 10 mins by flow cytometric analysis relative to control", "assay_type": "cell-based", "conditions": "mouse L5178 cells expressing human ABCB1, probe rhodamine-123", "outline": "(§3)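 Cells at 2 × 10^6/mL were preincubated 10 min with compound. Rhodamine 123 then added to 5.2 µM final, 20 min at 37 °C. Cells washed twice in PBS, resuspended and read by flow cytometry. Percent inhibition was scaled between MDR-cell accumulation (0%) and parental L5178 accumulation (100%). Controls: 100 nM tariquidar (positive) and 2% DMSO (negative).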"}, "ABCB1 (P-glycoprotein) [4]": {"target": "T1, ABCB1 (P-glycoprotein)", "experiment": "Inhibition of human ABCB1 expressed in mouse L5178 cells assessed as increase in rhodamine-123 accumulation at 20 uM after 10 mins by flow cytometric analysis relative to control", "assay_type": "cell-based", "conditions": "mouse L5178 cells expressing human ABCB1, probe rhodamine-123", "outline": "as §3"}, "[5]": {"experiment": "Synergistic cytotoxicity against mouse L5178 cells assessed as combination index at ED50 using 150:1 test compound to doxorubicin ratio after 48 hrs by MTT-based checkerboard microplate method", "assay_type": "functional", "outline": "(§4)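 Checkerboard microplate combinations of compound with doxorubicin at constant molar ratios. 5 × 10^4 cells/well in McCoy's 5A, 48 h at 37°C, 5% CO2. MTT added to 0.5 mg/mL final for 4 h, SDS/HCl overnight, OD read at 540 and 630 nm. Combination indices derived per ratio for 50%, 75% and 90% growth inhibition by median-effect analysis.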"}, "[6]": {"experiment": "Synergistic cytotoxicity against mouse L5178 cells expressing human ABCB1 assessed as combination index at ED50 using 15:1 test compound to doxorubicin ratio after 48 hrs by MTT-based checkerboard microplate method", "assay_type": "functional", "outline": "as §4"}, "[7]": {"experiment": "Synergistic cytotoxicity against mouse L5178 cells assessed as combination index at ED75 using 150:1 test compound to doxorubicin ratio after 48 hrs by MTT-based checkerboard microplate method", "assay_type": "functional", "outline": "as §4"}, "[8]": {"experiment": "Synergistic cytotoxicity against mouse L5178 cells assessed as combination index at ED90 using 150:1 test compound to doxorubicin ratio after 48 hrs by MTT-based checkerboard microplate method", "assay_type": "functional", "outline": "as §4"}, "[9]": {"experiment": "Synergistic cytotoxicity against mouse L5178 cells expressing human ABCB1 assessed as combination index at ED75 using 15:1 test compound to doxorubicin ratio after 48 hrs by MTT-based checkerboard microplate method", "assay_type": "functional", "outline": "as §4"}, "[10]": {"experiment": "Synergistic cytotoxicity against mouse L5178 cells expressing human ABCB1 assessed as combination index at ED90 using 15:1 test compound to doxorubicin ratio after 48 hrs by MTT-based checkerboard microplate method", "assay_type": "functional", "outline": "as §4"}, "[11]": {"experiment": "Synergistic cytotoxicity against mouse L5178 cells expressing human ABCB1 assessed as combination index at ED50 using 30:1 test compound to doxorubicin ratio after 48 hrs by MTT-based checkerboard microplate method", "assay_type": "functional", "outline": "as §4"}, "[12]": {"experiment": "Synergistic cytotoxicity against mouse L5178 cells expressing human ABCB1 assessed as combination index at ED75 using 30:1 test compound to doxorubicin ratio after 48 hrs by MTT-based checkerboard microplate method", "assay_type": "functional", "outline": "as §4"}, "[13]": {"experiment": "Synergistic cytotoxicity against mouse L5178 cells expressing human ABCB1 assessed as combination index at ED90 using 30:1 test compound to doxorubicin ratio after 48 hrs by MTT-based checkerboard microplate method", "assay_type": "functional", "outline": "as §4"}, "[14]": {"experiment": "Synergistic cytotoxicity against mouse L5178 cells expressing human ABCB1 assessed as combination index at ED50 using 7.5:1 test compound to doxorubicin ratio after 48 hrs by MTT-based checkerboard microplate method", "assay_type": "functional", "outline": "as §4"}, "[15]": {"experiment": "Synergistic cytotoxicity against mouse L5178 cells expressing human ABCB1 assessed as combination index at ED75 using 7.5:1 test compound to doxorubicin ratio after 48 hrs by MTT-based checkerboard microplate method", "assay_type": "functional", "outline": "as §4"}, "[16]": {"experiment": "Synergistic cytotoxicity against mouse L5178 cells expressing human ABCB1 assessed as combination index at ED90 using 7.5:1 test compound to doxorubicin ratio after 48 hrs by MTT-based checkerboard microplate method", "assay_type": "functional", "outline": "as §4"}, "[17]": {"experiment": "Synergistic cytotoxicity against mouse L5178 cells assessed as combination index at ED50 using 37.5:1 test compound to doxorubicin ratio after 48 hrs by MTT-based checkerboard microplate method", "assay_type": "functional", "outline": "as §4"}, "[18]": {"experiment": "Synergistic cytotoxicity against mouse L5178 cells assessed as combination index at ED75 using 37.5:1 test compound to doxorubicin ratio after 48 hrs by MTT-based checkerboard microplate method", "assay_type": "functional", "outline": "as §4"}, "[19]": {"experiment": "Synergistic cytotoxicity against mouse L5178 cells assessed as combination index at ED90 using 37.5:1 test compound to doxorubicin ratio after 48 hrs by MTT-based checkerboard microplate method", "assay_type": "functional", "outline": "as §4"}, "[20]": {"experiment": "Synergistic cytotoxicity against mouse L5178 cells assessed as combination index at ED50 using 75:1 test compound to doxorubicin ratio after 48 hrs by MTT-based checkerboard microplate method", "assay_type": "functional", "outline": "as §4"}, "[21]": {"experiment": "Synergistic cytotoxicity against mouse L5178 cells assessed as combination index at ED75 using 75:1 test compound to doxorubicin ratio after 48 hrs by MTT-based checkerboard microplate method", "assay_type": "functional", "outline": "as §4"}, "[22]": {"experiment": "Synergistic cytotoxicity against mouse L5178 cells assessed as combination index at ED90 using 75:1 test compound to doxorubicin ratio after 48 hrs by MTT-based checkerboard microplate method", "assay_type": "functional", "outline": "as §4"}, "[23]": {"experiment": "Synergistic cytotoxicity against mouse L5178 cells expressing human ABCB1 assessed as combination index at ED50 using 60:1 test compound to doxorubicin ratio after 48 hrs by MTT-based checkerboard microplate method", "assay_type": "functional", "outline": "as §4"}, "[24]": {"experiment": "Synergistic cytotoxicity against mouse L5178 cells expressing human ABCB1 assessed as combination index at ED75 using 60:1 test compound to doxorubicin ratio after 48 hrs by MTT-based checkerboard microplate method", "assay_type": "functional", "outline": "as §4"}, "[25]": {"experiment": "Synergistic cytotoxicity against mouse L5178 cells expressing human ABCB1 assessed as combination index at ED90 using 60:1 test compound to doxorubicin ratio after 48 hrs by MTT-based checkerboard microplate method", "assay_type": "functional", "outline": "as §4"}, "[26]": {"experiment": "Synergistic cytotoxicity against mouse L5178 cells assessed as combination index at ED50 using 300:1 test compound to doxorubicin ratio after 48 hrs by MTT-based checkerboard microplate method", "assay_type": "functional", "outline": "as §4"}, "[27]": {"experiment": "Synergistic cytotoxicity against mouse L5178 cells assessed as combination index at ED75 using 300:1 test compound to doxorubicin ratio after 48 hrs by MTT-based checkerboard microplate method", "assay_type": "functional", "outline": "as §4"}, "[28]": {"experiment": "Synergistic cytotoxicity against mouse L5178 cells assessed as combination index at ED90 using 300:1 test compound to doxorubicin ratio after 48 hrs by MTT-based checkerboard microplate method", "assay_type": "functional", "outline": "as §4"}, "[29]": {"experiment": "Synergistic cytotoxicity against mouse L5178 cells assessed as combination index at ED50 using 600:1 test compound to doxorubicin ratio after 48 hrs by MTT-based checkerboard microplate method", "assay_type": "functional", "outline": "as §4"}, "[30]": {"experiment": "Synergistic cytotoxicity against mouse L5178 cells assessed as combination index at ED75 using 600:1 test compound to doxorubicin ratio after 48 hrs by MTT-based checkerboard microplate method", "assay_type": "functional", "outline": "as §4"}, "[31]": {"experiment": "Synergistic cytotoxicity against mouse L5178 cells assessed as combination index at ED90 using 600:1 test compound to doxorubicin ratio after 48 hrs by MTT-based checkerboard microplate method", "assay_type": "functional", "outline": "as §4"}},
  "data": [
    {"smiles": "CC(C)(O)CC[C@H]1OC(C)(C)O[C@]1(C)[C@H]1CC[C@@]2(O)C3=C/C(=N\\OC(C)(C)C)[C@@H]4C[C@H]5OC(C)(C)O[C@H]5C[C@]4(C)[C@H]3CC[C@]12C", "values": [
      {"measurement": "IC50", "setting": "HeLa", "value": 8.43, "unit": "µM"},
      {"measurement": "IC50", "setting": "SiHa", "value": 16.1, "unit": "µM"},
      {"measurement": "IC50", "setting": "MDA-MB-231", "value": 12.4, "unit": "µM"},
      {"measurement": "IC50", "setting": "MCF7", "value": 11.1, "unit": "µM"},
      {"measurement": "IC50", "setting": "[1]", "value": 28.1, "unit": "µM"},
      {"measurement": "IC50", "setting": "[2]", "value": 29.1, "unit": "µM"},
      {"measurement": "inhibition at 10 min, 2 µM", "setting": "ABCB1 (P-glycoprotein) [3]", "value": 38.8, "unit": "%"},
      {"measurement": "inhibition at 10 min, 20 µM", "setting": "ABCB1 (P-glycoprotein) [4]", "value": 112, "unit": "%"},
      {"measurement": "CI", "setting": "[5]", "value": 0.24},
      {"measurement": "CI", "setting": "[6]", "value": 0.66},
      {"measurement": "CI", "setting": "[7]", "value": 0.91},
      {"measurement": "CI", "setting": "[8]", "value": 1.26},
      {"measurement": "CI", "setting": "[9]", "value": 0.23},
      {"measurement": "CI", "setting": "[10]", "value": 0.25},
      {"measurement": "CI", "setting": "[11]", "value": 0.27},
      {"measurement": "CI", "setting": "[12]", "value": 0.29},
      {"measurement": "CI", "setting": "[13]", "value": 0.36},
      {"measurement": "CI", "setting": "[14]", "value": 0.3},
      {"measurement": "CI", "setting": "[15]", "value": 0.2},
      {"measurement": "CI", "setting": "[16]", "value": 0.17},
      {"measurement": "CI", "setting": "[17]", "value": 0.58},
      {"measurement": "CI", "setting": "[18]", "value": 0.63},
      {"measurement": "CI", "setting": "[19]", "value": 0.7},
      {"measurement": "CI", "setting": "[20]", "value": 0.56},
      {"measurement": "CI", "setting": "[21]", "value": 0.67},
      {"measurement": "CI", "setting": "[22]", "value": 0.8},
      {"measurement": "CI", "setting": "[23]", "value": 0.38},
      {"measurement": "CI", "setting": "[24]", "value": 0.44},
      {"measurement": "CI", "setting": "[25]", "value": 0.53},
      {"measurement": "CI", "setting": "[26]", "value": 0.91},
      {"measurement": "CI", "setting": "[27]", "value": 0.98},
      {"measurement": "CI", "setting": "[28]", "value": 1.06},
      {"measurement": "CI", "setting": "[29]", "value": 1},
      {"measurement": "CI", "setting": "[30]", "value": 1.3},
      {"measurement": "CI", "setting": "[31]", "value": 1.7}
    ]}
  ]
}
